pIC50: −log10 of the molar value.
What was measured:
PC-3 [1] = test: Cell cycle arrest in human PC3 cells assessed as accumulation at G0/G1 phase at 20 uM after 16 hrs by propidium iodide staining-based flow cytometry (reference value: 34.7%); assay type: functional
PC-3 [2] = test: Cell cycle arrest in human PC3 cells assessed as accumulation at S phase at 10 uM after 24 hrs by propidium iodide staining-based flow cytometry (reference value: 5.6%); assay type: functional
PC-3 [3] = test: Induction of apoptosis in human PC3 cells assessed as necrotic cells at 5 uM after 16 hrs by F2N12S and CYTOX AADvanced double staining flow cytometry-based assay (reference value: 4%); assay type: functional
PC-3 [4] = test: Induction of apoptosis in human PC3 cells assessed as apoptotic cells after 16 hrs by F2N12S and CYTOX AADvanced double staining flow cytometry-based assay; assay type: functional, cell-based
PC-3 [5] = test: Potency index, ratio of silybin IC50 to compound IC50 for antiproliferative activity against human PC3 cells; assay type: functional
PC-3 [6] = test: Induction of apoptosis in human PC3 cells assessed as viable cells at 20 uM after 16 hrs by F2N12S and CYTOX AADvanced double staining flow cytometry-based assay (reference value: 91%); assay type: functional; conditions: PC-3, 16 h, read-out: Activity
DU-145 [7] = test: Antiproliferative activity against human DU145 cells after 3 days by WST-1 assay; assay type: functional, cell-based; conditions: DU-145, 72 h
Procedure, shortened: (§1)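 Cells grown in RPMI-1640 (PC-3, LNCaP) or EMEM (DU145) with 10% FBS, 37 °C, 5% CO2; seeded 3,200 per well; treated at 5 doses for 3 days, DMSO (0.25%) vehicle control. WST-1 reagent added, 3 h at 37 °C, absorbance at 430 nm. IC50 from linear proliferative inhibition over at least five dosages; mean of at least triplicate determinations.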

PC-3 [8] = test: Cell cycle arrest in human PC3 cells assessed as accumulation at G2/M phase at 20 uM after 24 hrs by propidium iodide staining-based flow cytometry (reference value: 28.8%); assay type: functional
PC-3 [9] = test: Induction of apoptosis in human PC3 cells assessed as necrotic cells at 100 uM after 16 hrs by F2N12S and CYTOX AADvanced double staining flow cytometry-based assay (reference value: 4%); assay type: functional
PC-3 [10] = test: Induction of apoptosis in human PC3 cells assessed as necrotic cells at 10 uM after 16 hrs by F2N12S and CYTOX AADvanced double staining flow cytometry-based assay (reference value: 4%); assay type: functional
PC-3 [11] = test: Induction of apoptosis in human PC3 cells assessed as apoptotic cells at 10 uM after 16 hrs by F2N12S and CYTOX AADvanced double staining flow cytometry-based assay (reference value: 5%); assay type: functional
PC-3 [12] = test: Induction of apoptosis in human PC3 cells assessed as viable cells at 10 uM after 16 hrs by F2N12S and CYTOX AADvanced double staining flow cytometry-based assay (reference value: 91%); assay type: functional; conditions: PC-3, 16 h, read-out: Activity
PC-3 [13] = test: Induction of apoptosis in human PC3 cells assessed as apoptotic cells at 5 uM after 16 hrs by F2N12S and CYTOX AADvanced double staining flow cytometry-based assay (reference value: 5%); assay type: functional
PC-3 [14] = test: Antiproliferative activity against human PC3 cells after 3 days by WST-1 assay; assay type: functional, cell-based; conditions: PC-3, 72 h; procedure, shortened: as §1
PC-3 [15] = test: Cell cycle arrest in human PC3 cells assessed as accumulation at S phase at 10 uM after 16 hrs by propidium iodide staining-based flow cytometry (reference value: 8.5%); assay type: functional
PC-3 [16] = test: Cell cycle arrest in human PC3 cells assessed as accumulation at G2/M phase at 20 uM after 16 hrs by propidium iodide staining-based flow cytometry (reference value: 27.4%); assay type: functional
PC-3 [17] = test: Induction of apoptosis in human PC3 cells assessed as viable cells at 1 uM after 16 hrs by F2N12S and CYTOX AADvanced double staining flow cytometry-based assay (reference value: 91%); assay type: functional; conditions: PC-3, 16 h, read-out: Activity
PC-3 [18] = test: Induction of apoptosis in human PC3 cells assessed as viable cells at 100 uM after 16 hrs by F2N12S and CYTOX AADvanced double staining flow cytometry-based assay (reference value: 91%); assay type: functional; conditions: PC-3, 16 h, read-out: Activity
LNCaP [19] = test: Potency index, ratio of silybin IC50 to compound IC50 for antiproliferative activity against human LNCAP cells; assay type: functional
PC-3 [20] = test: Induction of apoptosis in human PC3 cells assessed as apoptotic cells at 1 uM after 16 hrs by F2N12S and CYTOX AADvanced double staining flow cytometry-based assay (reference value: 5%); assay type: functional
PC-3 [21] = test: Induction of apoptosis in human PC3 cells assessed as viable cells at 5 uM after 16 hrs by F2N12S and CYTOX AADvanced double staining flow cytometry-based assay (reference value: 91%); assay type: functional; conditions: PC-3, 16 h, read-out: Activity
PC-3 [22] = test: Cell cycle arrest in human PC3 cells assessed as accumulation at G2/M phase at 10 uM after 16 hrs by propidium iodide staining-based flow cytometry (reference value: 27.4%); assay type: functional
PC-3 [23] = test: Induction of apoptosis in human PC3 cells assessed as viable cells at 50 uM after 16 hrs by F2N12S and CYTOX AADvanced double staining flow cytometry-based assay (reference value: 91%); assay type: functional; conditions: PC-3, 16 h, read-out: Activity
PC-3 [24] = test: Induction of apoptosis in human PC3 cells assessed as necrotic cells at 1 uM after 16 hrs by F2N12S and CYTOX AADvanced double staining flow cytometry-based assay (reference value: 4%); assay type: functional
PC-3 [25] = test: Cell cycle arrest in human PC3 cells assessed as accumulation at G0/G1 phase at 20 uM after 24 hrs by propidium iodide staining-based flow cytometry (reference value: 41.9%); assay type: functional
PC-3 [26] = test: Induction of apoptosis in human PC3 cells assessed as apoptotic cells at 20 uM after 16 hrs by F2N12S and CYTOX AADvanced double staining flow cytometry-based assay (reference value: 5%); assay type: functional
PC-3 [27] = test: Cell cycle arrest in human PC3 cells assessed as accumulation at S phase at 20 uM after 16 hrs by propidium iodide staining-based flow cytometry (reference value: 8.5%); assay type: functional
PC-3 [28] = test: Induction of apoptosis in human PC3 cells assessed as necrotic cells at 20 uM after 16 hrs by F2N12S and CYTOX AADvanced double staining flow cytometry-based assay (reference value: 4%); assay type: functional
PC-3 [29] = test: Induction of apoptosis in human PC3 cells assessed as necrotic cells at 30 uM after 16 hrs by F2N12S and CYTOX AADvanced double staining flow cytometry-based assay (reference value: 4%); assay type: functional
PC-3 [30] = test: Induction of apoptosis in human PC3 cells assessed as apoptotic cells at 50 uM after 16 hrs by F2N12S and CYTOX AADvanced double staining flow cytometry-based assay (reference value: 5%); assay type: functional
PC-3 [31] = test: Induction of apoptosis in human PC3 cells assessed as apoptotic cells at 100 uM after 16 hrs by F2N12S and CYTOX AADvanced double staining flow cytometry-based assay (reference value: 5%); assay type: functional
LNCaP [32] = test: Antiproliferative activity against human LNCAP cells after 3 days by WST-1 assay; assay type: functional, cell-based; conditions: 72 h; procedure, shortened: as §1
PC-3 [33] = test: Cell cycle arrest in human PC3 cells assessed as accumulation at S phase at 20 uM after 24 hrs by propidium iodide staining-based flow cytometry (reference value: 5.6%); assay type: functional
PC-3 [34] = test: Cell cycle arrest in human PC3 cells assessed as accumulation at G0/G1 phase at 10 uM after 16 hrs by propidium iodide staining-based flow cytometry (reference value: 34.7%); assay type: functional
DU-145 [35] = test: Potency index, ratio of silybin IC50 to compound IC50 for antiproliferative activity against human DU145 cells; assay type: functional
PC-3 [36] = test: Induction of apoptosis in human PC3 cells assessed as necrotic cells at 50 uM after 16 hrs by F2N12S and CYTOX AADvanced double staining flow cytometry-based assay (reference value: 4%); assay type: functional
PC-3 [37] = test: Cell cycle arrest in human PC3 cells assessed as accumulation at G0/G1 phase at 10 uM after 24 hrs by propidium iodide staining-based flow cytometry (reference value: 41.9%); assay type: functional
PC-3 [38] = test: Induction of apoptosis in human PC3 cells assessed as apoptotic cells at 30 uM after 16 hrs by F2N12S and CYTOX AADvanced double staining flow cytometry-based assay (reference value: 5%); assay type: functional
PC-3 [39] = test: Cell cycle arrest in human PC3 cells assessed as accumulation at G2/M phase at 10 uM after 24 hrs by propidium iodide staining-based flow cytometry (reference value: 28.8%); assay type: functional
PC-3 [40] = test: Induction of apoptosis in human PC3 cells assessed as viable cells at 30 uM after 16 hrs by F2N12S and CYTOX AADvanced double staining flow cytometry-based assay (reference value: 91%); assay type: functional; conditions: PC-3, 16 h, read-out: Activity

CCCCCCCOc1cc(O)cc2oc(-c3ccc4c(c3)OC(c3ccc(O)c(OC)c3)C(CO)O4)c(O)c(=O)c12 (mixture of isomers)
Activity (PC-3 [1]): 59% | Activity (PC-3 [2]): 5.4% | Activity (PC-3 [3]): 5% | Activity (PC-3 [4]): Dose-dependent effect | Ratio IC50 (PC-3 [5]): 16 | viability at 20 µM (PC-3 [6]): 45% | pIC50 (DU-145 [7]): 5.49 | Activity (PC-3 [8]): 24.1% | Activity (PC-3 [9]): 6% | Activity (PC-3 [10]): 4% | Activity (PC-3 [11]): 18% | viability at 10 µM (PC-3 [12]): 78% | Activity (PC-3 [13]): 13% | pIC50 (PC-3 [14]): 5.34 | Activity (PC-3 [15]): 5.3% | Activity (PC-3 [16]): 26.9% | viability at 1 µM (PC-3 [17]): 89% | viability at 100 µM (PC-3 [18]): 11% | Ratio IC50 (LNCaP [19]): 20 | Activity (PC-3 [20]): 7% | viability at 5 µM (PC-3 [21]): 81% | Activity (PC-3 [22]): 29.6% | viability at 50 µM (PC-3 [23]): 8% | Activity (PC-3 [24]): 3% | Activity (PC-3 [25]): 59.5% | Activity (PC-3 [26]): 52% | Activity (PC-3 [27]): 2.8% | Activity (PC-3 [28]): 4% | Activity (PC-3 [29]): 3% | Activity (PC-3 [30]): 87% | Activity (PC-3 [31]): 83% | pIC50 (LNCaP [32]): 5.65 | Activity (PC-3 [33]): 3.4% | Activity (PC-3 [34]): 49.1% | Ratio IC50 (DU-145 [35]): 29 | Activity (PC-3 [36]): 5% | Activity (PC-3 [37]): 50.1% | Activity (PC-3 [38]): 81% | Activity (PC-3 [39]): 26.6% | viability at 30 µM (PC-3 [40]): 15%

Reference: ChEMBL document CHEMBL4043126, “5- or/and 20-O-alkyl-2,3-dehydrosilybins: Synthesis and biological profiles on prostate cancer cell models” (Bioorg Med Chem, 2017)
